Laboratory results: publication PMC11208914 (Biochemistry and Biophysics Reports, 2024)
Entries after “also recorded” stand apart in the source; their conditions may differ. Where two headings read alike, the source gives them in different places.

Columns and labels:
[1] = test system: HMC3 cells; assay: CellTiter-Glo cell viability test, HMC3 cells; format: cell-based; settings: Fig. 2; for cytotoxic effect on HMC3 cells at 100 μg/ml: about 100 μg/ml
Summary of the method: (§1)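 HMC3 or HeLa cells were grown in DMEM with L-glutamine, 10 % FCS and 1 % penicillin/streptomycin, then seeded at 10^4 cells/well. Peptide in ½ dilutions (100 to 1.5 μg/ml) was added for 2 h at 37 °C and 5 % CO2. Medium was then replaced with DMEM/10 % FCS for 24 h, with untreated cells as control. ATP was read by CellTiter-Glo luminescence, in triplicate.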

[2] = test system: ZIKV PF13; format: cell-based, Zika virus; settings: FACS; for reduction in infection: virus treated before infection of HMC3 cells
Summary of the method: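 HMC3 cells were seeded at 4.10^4 cells/well the day before. ZIKV PF13 (MOI 1.5) was preincubated with ½ dilutions of peptide (50 to 3 μg/ml) for 1 h at 37 °C, then added to cells for 1.5 h at 37 °C before medium replacement; duplicates. Trypsinized cells were fixed and permeabilized (30 min, 4 °C), stained with 4G2 anti-envelope antibody (1/500) and Alexa488 secondary (1/1000), then analysed by flow cytometry.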

[3] = test system: HeLa cells; assay: CellTiter-Glo cell viability test, HeLa cells; format: cell-based
Summary of the method: as §1

Sequence	concentration at which the peptide remained non-toxic to HMC3 cells [1]	cytotoxic effect on HMC3 cells at 100 μg/ml [1]	reduction in infection ([2]; 6.25 μg/ml)	viability of HeLa cells at 100 μg/ml [3]	concentration at which the peptide exhibits cytotoxicity to HeLa cells ([3]; Fig. 3)	reduction in infection ([2]; 3 μg/ml)	effect on ZIKV PF13 infection ([2]; non-cytotoxic concentrations 50 to 3 μg/ml, HMC3 cells)	cytotoxicity to HeLa cells ([3]; even at high concentrations, Fig. 3)
ALWKTLLKKVLKAAAKAALKAVLVGAKA [K4K20K27S4]	about 12.5 μg/ml	exhibited cytotoxicity	Approximately 90%	18%	50 µg/mL			
ALWKTLLKKVLKAAAKAALKAVLVGANA [K4K20S4]	about 12.5 μg/ml	exhibited cytotoxicity		approximately 1%	around 25 μg/ml	Approximately 90%		
GLKKKIKEVGKEAAKAAAKAAGKAALGAVSEAV [K3K4B2]		no cytotoxic effects					increased the infection	non-cytotoxic; also recorded: did not exhibit any toxic effects
